Source: PubChem BioAssay
T cell HTS = T cell immune modulation candidate | 2C CD8+ T cell-vesicle binding, flow cytometry; stronger effect = lower value | response (vesicle binding), % at 7 µM | hit rate 0.068% among 330,000;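 active = response, share of CD8 T cells binding vesicles, and their 90th percentile fluorescence all below set limits, cut at about 80% in these data, passing the limit was not always enough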;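 note: values below 100% mean blocked vesicle binding to the CD8+ T cells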
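Assay system – 2C mouse CD8+ T cells · Also added – QL9-loaded Drosophila micro-vesicles · Timing – Cell–vesicle co-incubation 1.5 h at 37 °C, staining 20 min on ice · Signal – flow cytometry of vesicle-bound cells · Measure – percent CD8+ FL2 mean versus row control · Controls – Peptide-free naked vesicles (low) and QL9 vesicles with 0.7% DMSO vehicle (high)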
N-glyco inh = N-linked glycosylation inhibition | D54 ERlucT glycosylation luciferase reporter, 24 h; percent of 100 nM tunicamycin response | reporter increase, % at 12.5 µM | hit rate 0.23% among 360,000 | AID 588692;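 active = mean luciferase reporter signal, scaled so untreated is 0 and the glycosylation-blocking control 100, at or above a set limit in every replicate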;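 note: luciferase carries N-glycosylation sites so blocking glycosylation raises the light; 0% = median of neutral control wells and 100% = median of 100 nM tunicamycin wells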
ALR H2O2 inh = human ALR oxidase inhibition via reduced H2O2; purified ALR, DTT oxidation, H2O2 HRP-luminol luminescence; inhibition, % (test concentration not listed); hit rate 3.8% among 290,000;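 active = mean replicate inhibition above about 79%, with every replicate also reaching it, limit read from the data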
Target sequence (P55789 whole entry, looked up): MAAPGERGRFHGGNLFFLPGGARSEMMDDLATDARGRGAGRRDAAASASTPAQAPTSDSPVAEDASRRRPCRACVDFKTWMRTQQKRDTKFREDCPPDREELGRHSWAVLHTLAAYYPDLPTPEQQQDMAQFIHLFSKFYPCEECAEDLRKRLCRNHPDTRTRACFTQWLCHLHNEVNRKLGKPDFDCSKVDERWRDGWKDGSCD
Starred values were filed as active, the others as inactive. The full list was thinned out, with hits kept by preference.

For FC(F)Oc1ccc(NC(=S)NC23CC4CC(CC(C4)C2)C3)cc1 the results were T cell HTS 535.4, N-glyco inh -6.8 and ALR H2O2 inh -4.4.
COc1ccc(NC(=O)Cn2cnc3c(oc4nc5c(cc43)COC(C)(C)C5)c2=O)cc1 was read as T cell HTS 357.7, N-glyco inh -1.0 and ALR H2O2 inh 2.0.
CCOC(=O)c1sc(N)c(C#N)c1CSc1nc2ccc(OCC)cc2[nH]1 was read as T cell HTS 368.6, N-glyco inh 0.8 and ALR H2O2 inh 6.2.
`C[C@H]1CN([C@@H](C)CO)S(=O)(=O)c2ccc(Br)cc2O[C@@H]1CN(C)Cc1cccc(F)c1` gave N-glyco inh -4.2.
For CNc1nc(-c2ccc3c(c2)CCN3C(=O)CC(C)(C)C)c(C)s1 the results were T cell HTS 710.6, N-glyco inh -2.2 and ALR H2O2 inh 44.2.
`O=C1c2[nH]c(=O)[nH]c(=O)c2CN1Cc1ccccc1` gave N-glyco inh 2.2.
Screening CCC1C(=O)N=C(SCC(=O)Nc2ccc(S(N)(=O)=O)cc2)NC1=O (stereo not given) returned T cell HTS 439.4, N-glyco inh -2.8 and ALR H2O2 inh 99.5*.
For COc1ccc(C=NNC(=O)c2cc(C)oc2C)cc1O the results were T cell HTS 468.7, N-glyco inh 15.2 and ALR H2O2 inh 98.9*.
`COc1cc(/C=C2/C(=O)NN(c3ccc(C)c(Cl)c3)C2=O)cc([N+](=O)[O-])c1O` gave T cell HTS 194.2, N-glyco inh 3.2 and ALR H2O2 inh 98.9*.
Screening Cn1c(CSc2nc3ccccc3s2)nc2ccccc21 returned T cell HTS 161.4 and N-glyco inh -3.2.
For O=C(CC[C@H]1O[C@@H](n2ccc(=O)[nH]c2=O)[C@H](O)[C@@H]1O)NCCCc1ccccc1 the results were N-glyco inh 0.3.
Screening COCOc1cc(O)c(C(=O)/C=C/c2ccccc2)c(OCOC)c1 returned T cell HTS 366.2, N-glyco inh 19.7 and ALR H2O2 inh inconclusive.
`CSc1nnc(-c2cc3c(s2)-c2ccccc2CC3)o1` gave T cell HTS 532.2, N-glyco inh -7.9 and ALR H2O2 inh -10.2.
`CCCCOc1ccc(CSC(=N)N)cc1Cl` gave T cell HTS 285.5, N-glyco inh 3.3 and ALR H2O2 inh 98.7*.
COc1ccc(CCNC(=O)CSC(=O)c2ccccc2)cc1OC was read as T cell HTS 233.3, N-glyco inh -0.7 and ALR H2O2 inh 98.8*.
For COc1ccc(-c2nn(CCC#N)cc2C(=O)Nc2ccccn2)cc1OC the results were T cell HTS 190.2 and N-glyco inh 1.1.
For CCN(Cc1ccccc1)c1ccccc1 the results were N-glyco inh 0.7.
For CN(CC(=O)Nc1ccc(F)cc1)C(=O)COC(=O)c1cc([N+](=O)[O-])ccc1N1CCOCC1 the results were T cell HTS 302.3, N-glyco inh -0.7 and ALR H2O2 inh -2.7.
`CC(=O)C1=C(O)C(=O)N(c2ccc(O)cc2)C1c1cccc(F)c1` (stereo not given) gave T cell HTS 78.0, N-glyco inh 2.1 and ALR H2O2 inh 81.8*.
`COC(=O)c1ccc2c(c1)nc(C)n2CCO` gave T cell HTS 247.7, N-glyco inh 0.9 and ALR H2O2 inh -29.7.
Screening Cn1c(C2CCCCC2)nc2ccccc21 returned T cell HTS inactive, N-glyco inh -1.0 and ALR H2O2 inh -1.2.
C=CCSc1nnc(NC(=O)C2CC(=O)N(Cc3ccc(C)cc3)C2)s1 (stereo not given) was read as T cell HTS 117.7, N-glyco inh 0.4 and ALR H2O2 inh -0.9.
Screening CCOC(=S)SCC(=O)Nc1nc(C)c(C)s1 returned T cell HTS 318.8, N-glyco inh 10.5 and ALR H2O2 inh 98.4*.
Cc1ccc(/C=C/C(=O)NC2CCCCCCC2)o1 was read as T cell HTS 375.7, N-glyco inh 18.9 and ALR H2O2 inh 98.6*.
`Cc1cccc(N2CCN(C(=O)C3CCN(S(=O)(=O)c4c(C)noc4C)CC3)CC2C)c1` (stereo not given) gave T cell HTS 92.3, N-glyco inh -2.5 and ALR H2O2 inh 97.7*.
Screening Fc1ccc(-c2csc(Nc3ccccn3)n2)cc1 returned T cell HTS 179.7, N-glyco inh -10.7 and ALR H2O2 inh 0.8.
COc1cc(-c2n[nH]c(=S)n2/N=C/c2cccn2C)cc(OC)c1OC was read as T cell HTS 428.1, N-glyco inh 5.6 and ALR H2O2 inh 96.5*.
Screening CCOC(=O)C1CCN(C(=O)COC(=O)/C=C/c2cccc(OC)c2OC)CC1 returned T cell HTS 333.3, N-glyco inh -0.8 and ALR H2O2 inh -4.9.
CCN(C(=O)COC(=O)c1ccc(-n2c(C)ccc2C)cc1)c1c(N)n(Cc2ccccc2)c(=O)[nH]c1=O was read as N-glyco inh 6.6.
For CCN(CC)c1ccc(NC(=O)COC(=O)/C=C/c2nc3ccccc3s2)cc1 the results were T cell HTS 214.4, N-glyco inh -1.0 and ALR H2O2 inh 98.6*.
`Clc1ccccc1N/N=C/c1ccc2c(c1)OCO2` gave T cell HTS 160.4, N-glyco inh 1.7 and ALR H2O2 inh 99.0*.
For O=C(CCc1ccccc1)N/N=C/c1cc(Br)ccc1O the results were T cell HTS 0.0*, N-glyco inh -3.7 and ALR H2O2 inh 0.5.
`Cc1ccc(NC(=O)CSC(C)C(=O)OCC(=O)N2CCN(C(=O)c3ccco3)CC2)cc1` (stereo not given) gave T cell HTS 572.4, N-glyco inh -1.0 and ALR H2O2 inh 9.5.
`COc1cccc(C(=O)OC(C)C(=O)NCC2CCCCC2)c1` (stereo not given) gave T cell HTS 864.4, N-glyco inh 1.0 and ALR H2O2 inh 0.9.
CN1CCCC(OC(=O)c2ccc(S(=O)(=O)N(C)C)cc2)C1 (stereo not given) was read as T cell HTS 160.4, N-glyco inh -5.2 and ALR H2O2 inh 2.1.
Screening CSCCC(NC(=O)c1cc(S(=O)(=O)N2CCOCC2)ccc1C)c1nc2ccccc2[nH]1 (stereo not given) returned N-glyco inh 0.2.
For COc1ccc(/C=C/C(=O)c2ccc(O)cc2)cc1CN1CCOCC1 the results were T cell HTS 787.5, N-glyco inh -8.6 and ALR H2O2 inh -14.6.
For COc1cccc(CN2CCC2(C)C(=O)Nc2ccc(C)cc2)c1F (stereo not given) the results were N-glyco inh -2.9.
CCC(c1nnnn1CCOC)N(Cc1cc2cc(C)c(C)cc2[nH]c1=O)CC1CCCO1 (stereo not given) was read as T cell HTS 241.8, N-glyco inh 1.3 and ALR H2O2 inh 99.1*.
`C=CCOC(=O)/C=C/C(=O)NC(N)=O` gave T cell HTS 232.3, N-glyco inh 1.4 and ALR H2O2 inh 98.4*.
Screening O=[N+]([O-])c1ccc(-c2nc3ccc([N+](=O)[O-])cc3[nH]2)cc1 returned T cell HTS 259.6, N-glyco inh -3.3 and ALR H2O2 inh 2.4.
`CCN(C(=O)c1ccc(Cl)c(S(=O)(=O)Nc2c(C)n(C)n(-c3ccccc3)c2=O)c1)c1ccccc1` gave T cell HTS 192.6, N-glyco inh 1.9 and ALR H2O2 inh 3.1.
O=C(CCCN1C(=O)S/C(=C/C=C/c2ccccc2)C1=O)Nc1ccc(C(=O)O)cc1 was read as T cell HTS 214.0 and N-glyco inh 2.0.
Screening Oc1cccc(Nc2c3ccccc3nc3ccccc23)c1 returned T cell HTS 73.8, N-glyco inh 62.2* and ALR H2O2 inh 99.3*.
